These results are taken from ChEMBL document CHEMBL1141057, “Synthesis and antibacterial activity of a novel series of DNA gyrase inhibitors: 5-[(E)-2-arylvinyl]pyrazoles” (Bioorg Med Chem Lett, 2005).

Assay [1] has as its system Escherichia coli. In words: Minimal inhibitory concentration against Escherichia coli NIHJ JC-2; susceptible strain. In kind it is functional. In outline:
(§1)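 MIC determined by the microdilution method.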

Assay [2] concerns Staphylococcus aureus. The experiment in a line: Minimal inhibitory concentration against Staphylococcus aureus FDA 209P; susceptible strain. It is filed as functional. The gist of the method:
(§2)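 MIC determined by the microdilution method against Gram-positive strains, including a susceptible strain and a multidrug-resistant S. aureus strain.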

The subject of assay [3] is Staphylococcus aureus. The experiment in a line: Minimal inhibitory concentration against Staphylococcus aureus KMP9; multidrug resistant strain. In kind it is functional. The gist of the method:
as §2

Assay [4] deals with Escherichia coli. The experiment in a line: Minimal inhibitory concentration against Escherichia coli W3110 delta acrA; A multidrug efflux pump mutant. It is filed as functional. The gist of the method:
as §1

Assay [5] has as its system Streptococcus pneumoniae. The experiment in a line: Minimal inhibitory concentration against Streptococcus pneumoniae KT2524 (PRSP); sparfloxacin, clarithromycin, ampicillin resistant strain. It is filed as functional.
For assay [6], the system named is Enterococcus faecium. The experiment in a line: Minimal inhibitory concentration against Enterococcus faecium KU1778 (VRE); sparfloxacin, clarithromycin, ampicillin, vancomycin resistant strain. In kind it is functional.
The test system of assay [7] is Staphylococcus aureus. In words: Minimal inhibitory concentration against Staphylococcus aureus FDA 209P(MSSA); susceptible strain. It is filed as functional.
Assay [8] has as its system Enterococcus faecium. In words: Minimal inhibitory concentration against Enterococcus faecium ATCC 19434 (VSE); susceptible strain. In kind it is functional.
For assay [9], the system named is Streptococcus pneumoniae. In words: Minimal inhibitory concentration against Streptococcus pneumoniae ATCC 49619 (PSSP); susceptible strain. In kind it is functional.
For assay [10], the system named is Staphylococcus aureus. In words: Minimal inhibitory concentration against Staphylococcus aureus KMP9 (MRSA); sparfloxacin, clarithromycin, ampicillin resistant strain. In kind it is functional.
In another assay the target is DNA gyrase (Escherichia coli, UniProt P0AES4+P0AES6). In words: Inhibitory activity against supercoiling activity of DNA gyrase isolated from Escherichia coli. In kind it is protein-complex assay.
Assay [11] deals with T1, DNA topoisomerase 4 subunit A (Escherichia coli K-12, UniProt P0AFI2).
T1 sequence (P0AFI2 whole entry): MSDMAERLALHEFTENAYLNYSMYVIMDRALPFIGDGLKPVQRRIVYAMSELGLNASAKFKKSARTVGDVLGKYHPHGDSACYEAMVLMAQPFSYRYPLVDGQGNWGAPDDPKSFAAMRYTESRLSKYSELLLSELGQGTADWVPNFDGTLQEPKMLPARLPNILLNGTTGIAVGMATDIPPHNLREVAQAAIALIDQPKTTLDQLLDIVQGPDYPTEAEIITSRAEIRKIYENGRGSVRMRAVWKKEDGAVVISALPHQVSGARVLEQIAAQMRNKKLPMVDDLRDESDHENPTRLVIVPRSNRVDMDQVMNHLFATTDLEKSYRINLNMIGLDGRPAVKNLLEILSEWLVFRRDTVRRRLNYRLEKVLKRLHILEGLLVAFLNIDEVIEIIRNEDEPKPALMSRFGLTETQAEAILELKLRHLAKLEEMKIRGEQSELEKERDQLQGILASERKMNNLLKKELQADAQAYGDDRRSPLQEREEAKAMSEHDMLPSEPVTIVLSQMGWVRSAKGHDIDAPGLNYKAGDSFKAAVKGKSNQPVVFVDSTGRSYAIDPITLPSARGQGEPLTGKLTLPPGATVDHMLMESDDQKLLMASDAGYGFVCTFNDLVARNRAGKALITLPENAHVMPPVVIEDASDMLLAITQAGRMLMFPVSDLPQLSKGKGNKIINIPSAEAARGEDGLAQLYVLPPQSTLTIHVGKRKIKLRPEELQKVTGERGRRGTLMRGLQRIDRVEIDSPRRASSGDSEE
The experiment in a line: Inhibitory activity against decatenation of DNA topoisomerase IV isolated from Escherichia coli.

Assay [12] relates to Staphylococcus aureus. In words: 4 Minimal inhibitory concentration against Staphylococcus aureus KMP9; multidrug resistant strain. It is filed as functional. The gist of the method:
as §2

Each structure is given as a SMILES string. Converted amounts (≈) assume the structure as drawn.

For orientation: MIC means the lowest concentration that inhibits growth of the organism. Read a low MIC as greater potency. Turning to `Clc1ccc(/C=C/c2cc(C3CCNCC3)[nH]n2)cc1Cl`, the MIC in the assay on Escherichia coli [1] worked out at 8 µg/mL (≈ 24.8 µM); against Staphylococcus aureus [2] it was 4 µg/mL (≈ 12.4 µM); against Staphylococcus aureus [3], 4 µg/mL (≈ 12.4 µM); in the assay on Escherichia coli [4], 4 µg/mL (≈ 12.4 µM).

As to `Clc1cccc(Cl)c1CCc1cc(C2CCNCC2)[nH]n1`, the MIC in the assay with Escherichia coli [1] amounted to 128 µg/mL (≈ 395 µM); with Staphylococcus aureus [2], 32 µg/mL (≈ 98.7 µM); in the assay with Staphylococcus aureus [3], 64 µg/mL (≈ 197 µM); against Escherichia coli [4], 64 µg/mL (≈ 197 µM).

Regarding `Clc1cccc(-n2nc(C3CCNCC3)cc2CCc2c(Cl)cccc2Cl)c1`, the MIC was more than 128 µg/mL against Escherichia coli [1], 32 µg/mL (≈ 73.6 µM) in the assay with Staphylococcus aureus [2], 32 µg/mL (≈ 73.6 µM) against Staphylococcus aureus [3] and 16 µg/mL (≈ 36.8 µM) against Escherichia coli [4].

On to `Clc1cccc(-n2nc(C3CCNCC3)cc2CCc2c[nH]c3ccc(Cl)cc23)c1`, for which the MIC against Streptococcus pneumoniae [5] came out at 8 µg/mL (≈ 18.2 µM); in the assay on Enterococcus faecium [6] it was 16 µg/mL (≈ 36.4 µM); in the assay with Escherichia coli [1] it was 64 µg/mL (≈ 146 µM); in the assay on Staphylococcus aureus [2], 16 µg/mL (≈ 36.4 µM); against Staphylococcus aureus [3], 16 µg/mL (≈ 36.4 µM); with Staphylococcus aureus [7] it was 16 µg/mL (≈ 36.4 µM). Also, the MIC in the assay with Enterococcus faecium [8], with Streptococcus pneumoniae [9], with Escherichia coli [4] and against Staphylococcus aureus [10] was 16 µg/mL (≈ 36.4 µM) throughout.

The IC50 is the midpoint of a concentration-inhibition curve. Regarding `Clc1ccc(COc2ccc(/C=C/c3cc(C4CCNCC4)[nH]n3)cc2)cc1Cl`, the MIC against Streptococcus pneumoniae [5] is 1 µg/mL (≈ 2.33 µM); in the assay on Enterococcus faecium [6], 1 µg/mL (≈ 2.33 µM); in the assay on Escherichia coli [1], 4 µg/mL (≈ 9.34 µM); with Staphylococcus aureus [2], 2 µg/mL (≈ 4.67 µM); in the assay with Staphylococcus aureus [3], 2 µg/mL (≈ 4.67 µM); in the assay on Staphylococcus aureus [7], 2 µg/mL (≈ 4.67 µM). For the same compound, the MIC in the assay on Enterococcus faecium [8], in the assay on Streptococcus pneumoniae [9], in the assay on Escherichia coli [4] and with Staphylococcus aureus [10] was 2 µg/mL (≈ 4.67 µM) in each case. The half-maximal inhibitory concentration (IC50) against DNA gyrase is 32.4 µM; in assay [11], 64.9 µM.

For the compound `Clc1cccc(-n2nc(C3CCNCC3)cc2/C=C/c2ccc(OCc3ccc(Cl)c(Cl)c3)cc2)c1`, the MIC with Escherichia coli [1] is 32 µg/mL (≈ 59.4 µM); against Staphylococcus aureus [2] it was 2 µg/mL (≈ 3.71 µM); in the assay with Staphylococcus aureus [3], 4 µg/mL (≈ 7.42 µM); in the assay with Escherichia coli [4], 4 µg/mL (≈ 7.42 µM).

Regarding `Clc1cccc(-n2nc(C3CCNCC3)cc2/C=C/c2cc3cc(Cl)ccc3[nH]2)c1`, the MIC in the assay with Escherichia coli [1] was 16 µg/mL (≈ 36.6 µM); with Staphylococcus aureus [2] it was 2 µg/mL (≈ 4.57 µM); in the assay on Staphylococcus aureus [3], 4 µg/mL (≈ 9.15 µM); in the assay on Escherichia coli [4] it was 4 µg/mL (≈ 9.15 µM).

Take `Clc1cccc(Cl)c1/C=C/c1cc(C2CCNCC2)[nH]n1`: the MIC is more than 128 µg/mL with Escherichia coli [1], 128 µg/mL (≈ 397 µM) in the assay with Staphylococcus aureus [2], more than 128 µg/mL in the assay on Staphylococcus aureus [3] and more than 128 µg/mL against Escherichia coli [4].

With `Clc1cccc(-n2nc(C3CCNCC3)cc2/C=C/c2c(Cl)cccc2Cl)c1`, the MIC came out at 4 µg/mL (≈ 9.24 µM) in the assay with Streptococcus pneumoniae [5]; 8 µg/mL (≈ 18.5 µM) in the assay with Enterococcus faecium [6]; 64 µg/mL (≈ 148 µM) against Escherichia coli [1]; 4 µg/mL (≈ 9.24 µM) in the assay with Staphylococcus aureus [2]; 4 µg/mL (≈ 9.24 µM) in the assay with Staphylococcus aureus [3]; 4 µg/mL (≈ 9.24 µM) in the assay on Staphylococcus aureus [7]. Further, the MIC was determined as 8 µg/mL (≈ 18.5 µM) in the assay on Enterococcus faecium [8], 4 µg/mL (≈ 9.24 µM) against Streptococcus pneumoniae [9], 4 µg/mL (≈ 9.24 µM) in the assay with Escherichia coli [4] and 4 µg/mL (≈ 9.24 µM) in the assay with Staphylococcus aureus [10].

As for `Clc1cccc(-n2nc(C3CCNCC3)cc2/C=C/c2ccc(Cl)c(Cl)c2)c1`, the MIC with Escherichia coli [1] turned out to be 16 µg/mL (≈ 37 µM); in the assay on Staphylococcus aureus [2], 8 µg/mL (≈ 18.5 µM); with Staphylococcus aureus [12], 4 µg/mL (≈ 9.24 µM); in the assay with Escherichia coli [4], 4 µg/mL (≈ 9.24 µM).

Regarding `Clc1cccc(-n2nc(C3CCNCC3)cc2/C=C/c2c[nH]c3ccc(Cl)cc23)c1`, the MIC was determined as 2 µg/mL (≈ 4.57 µM) in the assay with Streptococcus pneumoniae [5]; 2 µg/mL (≈ 4.57 µM) against Enterococcus faecium [6]; 8 µg/mL (≈ 18.3 µM) against Escherichia coli [1]; 1 µg/mL (≈ 2.29 µM) with Staphylococcus aureus [2]; 1 µg/mL (≈ 2.29 µM) with Staphylococcus aureus [3]; 1 µg/mL (≈ 2.29 µM) with Staphylococcus aureus [7]. The MIC is 2 µg/mL (≈ 4.57 µM) in the assay with Enterococcus faecium [8], 2 µg/mL (≈ 4.57 µM) in the assay on Streptococcus pneumoniae [9], 4 µg/mL (≈ 9.15 µM) with Escherichia coli [4] and 1 µg/mL (≈ 2.29 µM) against Staphylococcus aureus [10]. Besides, the IC50 on DNA gyrase is 18.3 µM; in [11], 31.8 µM.

`Cn1cc(/C=C/c2cc(C3CCNCC3)nn2-c2cccc(Cl)c2)c2cc(Cl)ccc21`: the minimum inhibitory concentration (MIC) is 1 µg/mL (≈ 2.22 µM) in the assay on Streptococcus pneumoniae [5]; 1 µg/mL (≈ 2.22 µM) against Enterococcus faecium [6]; more than 128 µg/mL against Escherichia coli [1]; 2 µg/mL (≈ 4.43 µM) against Staphylococcus aureus [2]; 2 µg/mL (≈ 4.43 µM) in the assay on Staphylococcus aureus [3]; 2 µg/mL (≈ 4.43 µM) against Staphylococcus aureus [7]. Also, the MIC in the assay with Enterococcus faecium [8] stood at 2 µg/mL (≈ 4.43 µM); in the assay with Streptococcus pneumoniae [9] it was 1 µg/mL (≈ 2.22 µM); against Escherichia coli [4], 4 µg/mL (≈ 8.86 µM); in the assay with Staphylococcus aureus [10], 2 µg/mL (≈ 4.43 µM). In [11], this compound showed an IC50 of 35.4 µM.
